Reference: ChEMBL document CHEMBL1156567, “Sulindac derivatives that activate the peroxisome proliferator-activated receptor gamma but lack cyclooxygenase inhibition” (J Med Chem, 2008)
Activity calls are given as the source filed them. The calls are words filed in the database; no cut-off is given here.

Tests used:
[1] = target: T1, Peroxisome proliferator-activated receptor gamma (Homo sapiens, UniProt P37231); experiment: (§1) Agonist activity at PPARgamma expressed in human HCA7 cells assessed as induction of peroxisome proliferator response element after 12 hrs by luciferase reporter assay; assay type: functional, cell-based
T1 sequence (P37231 whole entry): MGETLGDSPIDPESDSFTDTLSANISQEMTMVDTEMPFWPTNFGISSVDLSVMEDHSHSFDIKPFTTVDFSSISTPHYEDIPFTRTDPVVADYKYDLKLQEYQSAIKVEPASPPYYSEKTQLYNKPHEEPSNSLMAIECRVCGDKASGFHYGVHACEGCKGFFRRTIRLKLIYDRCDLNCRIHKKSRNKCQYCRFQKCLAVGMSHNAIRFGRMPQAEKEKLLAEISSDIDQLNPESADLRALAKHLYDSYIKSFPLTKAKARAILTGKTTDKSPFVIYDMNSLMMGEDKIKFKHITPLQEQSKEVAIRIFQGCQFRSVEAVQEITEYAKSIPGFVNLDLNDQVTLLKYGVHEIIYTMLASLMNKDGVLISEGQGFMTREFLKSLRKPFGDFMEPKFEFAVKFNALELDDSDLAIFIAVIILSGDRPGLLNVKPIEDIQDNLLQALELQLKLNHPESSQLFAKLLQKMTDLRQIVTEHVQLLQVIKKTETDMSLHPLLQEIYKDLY

[2] = target: Prostaglandin G/H synthase 1 (Homo sapiens) (UniProt P23219); experiment: Inhibition of cyclooxygenase 1 upto 4 uM
Chain of Prostaglandin G/H synthase 1 (Homo sapiens) (P23219 whole entry): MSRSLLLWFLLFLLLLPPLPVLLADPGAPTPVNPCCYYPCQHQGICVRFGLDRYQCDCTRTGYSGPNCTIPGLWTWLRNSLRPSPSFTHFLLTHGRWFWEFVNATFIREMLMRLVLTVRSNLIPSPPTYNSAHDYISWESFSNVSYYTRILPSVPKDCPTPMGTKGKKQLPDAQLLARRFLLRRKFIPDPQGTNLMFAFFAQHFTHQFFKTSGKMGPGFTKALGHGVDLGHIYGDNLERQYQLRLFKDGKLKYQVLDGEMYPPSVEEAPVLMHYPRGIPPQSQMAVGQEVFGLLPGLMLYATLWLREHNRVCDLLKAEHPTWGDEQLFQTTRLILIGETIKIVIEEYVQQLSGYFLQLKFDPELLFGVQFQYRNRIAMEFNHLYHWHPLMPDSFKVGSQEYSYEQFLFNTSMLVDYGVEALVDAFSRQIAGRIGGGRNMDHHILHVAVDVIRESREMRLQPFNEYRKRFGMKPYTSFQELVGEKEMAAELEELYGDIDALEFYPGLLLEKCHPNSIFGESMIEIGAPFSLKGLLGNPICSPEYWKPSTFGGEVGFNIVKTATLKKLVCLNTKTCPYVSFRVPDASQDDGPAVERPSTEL

[3] = target: T2, Peroxisome proliferator-activated receptor gamma (Homo sapiens) (UniProt P37231); experiment: as §1; assay type: functional, cell-based
T2 sequence (whole entry): T1 sequence (P37231 whole entry)

[4] = target: T2, Peroxisome proliferator-activated receptor gamma (Homo sapiens); experiment: Displacement of [3H]troglitazone from human PPARgamma ligand binding domain expressed in Escherichia coli by scintillation proximity assay
Outline: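 His-tagged human PPARγ-LBD from E. coli, biotinylated and bound to streptavidin SPA beads. Competition against 50 nM 3H-troglitazone with rising unlabeled compound. Buffer 50 mM HEPES pH 7, 50 mM KCl, 5 mM CHAPS, BSA, no dithiothreitol.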

[5] = target: T2, Peroxisome proliferator-activated receptor gamma (Homo sapiens); experiment: Stimulation of PPARgamma binding to P32-labeled peroxisome proliferator response element in human HCA7 cells nuclear extracts after 30 mins by electrophoretic mobility shift assay; assay type: cell-based
Outline: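 HCA7 cells treated with vehicle or 0.1–1 μM for 30 min, then nuclear extracts prepared. 5 μg nuclear protein preincubated 10 min at 25 °C in HEPES pH 7.9, glycerol, BSA, poly(dI·dC). 32P-labeled PPRE oligonucleotide added for 20 min at 25 °C. Specificity checked by 100-fold unlabeled or mutant competitor and PPARγ antibody supershift. Run on 4% native PAGE, read by autoradiography.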

[6] = target: T2, Peroxisome proliferator-activated receptor gamma (Homo sapiens); experiment: Agonist activity at PPARgamma in human HCA7 cells assessed as induction of L-FABP expression after 24 hrs by Western blotting; assay type: functional, cell-based
Outline: (§2)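 HCA7 cells (DMEM, 10% FBS) treated 0–1 μM for 24 h. Lysates made in Tween 20/protease-inhibitor buffer, sonicated and cleared at 10000g. Protein measured by BCA, 100 μg/lane run on 12.5% SDS-PAGE. Blotted to nitrocellulose, probed for L-FABP, aP2 and β-actin, HRP secondary with ECL detection.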

[7] = target: T2, Peroxisome proliferator-activated receptor gamma (Homo sapiens); experiment: Agonist activity at PPARgamma in human HCA7 cells assessed as induction of aP2 expression after 24 hrs by Western blotting; assay type: functional, cell-based; outline: as §2
[8] = target: T2, Peroxisome proliferator-activated receptor gamma (Homo sapiens); experiment: Agonist activity at PPARgamma in human HCA7 cells assessed as induction of L-FABP expression after 24 hrs by Western blotting in presence of GW-9662; assay type: functional, cell-based
Outline: (§3)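 HCA7 cells given vehicle, the agonist, the antagonist alone, or both together for 24 h. Lysate protein 100 μg/lane on 12.5% SDS-PAGE, transferred to nitrocellulose. Immunoblot probed for L-FABP, aP2 and β-actin with ECL detection.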

[9] = target: T2, Peroxisome proliferator-activated receptor gamma (Homo sapiens); experiment: Agonist activity at PPARgamma in human HCA7 cells assessed as induction of aP2 expression after 24 hrs by Western blotting in presence of GW-9662; assay type: functional, cell-based; outline: as §3
3T3-L1 = experiment: Induction of triglyceride accumulation in mouse 3T3L1 cells at 1 uM after 48 hrs; assay type: functional, cell-based
Outline: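 Mouse 3T3-L1 cells in DMEM with 10% calf serum, grown to 60% confluence. Differentiation started with 0.1% IBMX plus 1.0% dexamethasone for 48 h. Then 2 days in growth medium with 10 μg/mL human insulin plus compound, then fresh growth medium for 48 h. Lipid droplets stained with Oil Red O and imaged at 200×.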

[10] = target: T2, Peroxisome proliferator-activated receptor gamma (Homo sapiens); experiment: Agonist activity at PPARgamma in human HCA7 cells expressing shRNA assessed as induction of peroxisome proliferator response element at 1 uM after 12 hrs by luciferase reporter assay; assay type: functional, cell-based
Outline: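 HCA7 lines stably carrying control or PPARγ/α/δ shRNA (nucleofection, puromycin selection). Cells at 40% confluence co-transfected with 1.8 μg PPRE-luciferase and 0.2 μg pSVβgal using Lipofectamine 2000. After 6 h, growth medium for 16 h, then 12 h compound in serum-free medium. Luciferase normalized to β-galactosidase; means, SD, n = 6; Student's t test.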

[11] = target: T3, Peroxisome proliferator-activated receptor delta (Homo sapiens) (UniProt Q03181); experiment: Agonist activity at PPARdelta in human HCA7 cells assessed as induction of peroxisome proliferator response element at 1 uM after 12 hrs by luciferase reporter assay; assay type: functional, cell-based
T3 sequence (whole entry): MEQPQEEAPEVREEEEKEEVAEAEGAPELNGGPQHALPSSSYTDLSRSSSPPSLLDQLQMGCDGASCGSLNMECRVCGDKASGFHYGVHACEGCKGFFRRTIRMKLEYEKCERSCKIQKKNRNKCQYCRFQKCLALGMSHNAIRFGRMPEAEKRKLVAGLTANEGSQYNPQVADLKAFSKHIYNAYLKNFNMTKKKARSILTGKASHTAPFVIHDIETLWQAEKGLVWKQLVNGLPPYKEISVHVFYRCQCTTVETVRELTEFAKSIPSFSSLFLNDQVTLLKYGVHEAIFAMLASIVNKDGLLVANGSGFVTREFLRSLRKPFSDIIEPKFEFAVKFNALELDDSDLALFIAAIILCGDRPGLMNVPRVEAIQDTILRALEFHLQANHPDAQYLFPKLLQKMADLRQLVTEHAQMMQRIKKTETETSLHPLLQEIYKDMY
Outline: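 HCA7 human colon cancer cells (which express PPARα, δ and γ) grown in DMEM with 10% FBS to 40% confluence. Transfected with 1.8 μg PPRE-luciferase plus 0.2 μg pSVβgal using Lipofectamine 2000. After 6 h, growth medium for 16 h, then compound in serum-free medium for 12 h. Luciferase normalized to β-galactosidase; n = 6.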

[12] = target: T3, Peroxisome proliferator-activated receptor delta (Homo sapiens); experiment: Agonist activity at PPARdelta in human HCA7 cells expressing shRNA assessed as induction of peroxisome proliferator response element at 1 uM after 12 hrs by luciferase reporter assay; assay type: functional, cell-based
Outline: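 Stable HCA7 lines made by nucleofection with control shRNA or shRNAs to PPARγ, α or δ, then puromycin-selected; silencing checked by immunoblot. Cells transfected with 1.8 μg PPRE-luciferase plus 0.2 μg pSVβgal (Lipofectamine 2000). Medium change after 6 h, growth medium for 16 h, then 1 μM compound serum-free for 12 h. Luciferase normalized to β-galactosidase; n = 6.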

| SMILES | EC50 [1] [nM] | Activity [2] | also measured |
| --- | --- | --- | --- |
| O=C(O)CC1=C/C(=C\c2ccc(SC(F)(F)F)cc2)c2ccc(F)cc21 | 200 | inactive |  |
| CS(=O)(=O)c1ccc(/C=C2\C=C(CC(=O)O)c3cc(F)ccc32)cc1 | > 10000 | inactive |  |
| [N-]=[N+]=NCc1ccc(/C=C2\C=C(CC(=O)O)c3cc(F)ccc32)cc1 | 900 | inactive |  |
| Cc1ccc(/C=C2\C=C(CC(=O)O)c3cc(F)ccc32)cc1 | 2400 | inactive |  |
| O=C(O)CC1=C/C(=C\c2ccccc2)c2ccc(F)cc21 | 1700 | inactive |  |
| CSc1ccc(-c2ccc(/C=C3\C=C(CC(=O)O)c4cc(F)ccc43)cc2)cc1 | 1500 | inactive |  |
| O=C(O)CC1=C/C(=C\c2ccc3ccccc3c2)c2ccc(F)cc21 | 1200 | inactive |  |
| O=C(O)CC1=C/C(=C\c2ccc(Br)cc2)c2ccc(F)cc21 | 1100 | inactive |  |
| O=C(O)CC1=C/C(=C\c2ccc(F)c3ccccc23)c2ccc(F)cc21 | 100 | inactive |  |
| O=C(O)CC1=C/C(=C\c2ccc(-c3ccccc3)cc2)c2ccc(F)cc21 | 100 | inactive |  |
| C#Cc1ccc(/C=C2\C=C(CC(=O)O)c3cc(F)ccc32)cc1 | 1100 | inactive |  |
| CSc1ccc(/C=C2/C(C)=C(CC(=O)O)c3cc(F)ccc32)cc1 |  | inactive |  |
| O=C(O)CC1=C/C(=C\c2ccc(C(=O)O)cc2)c2ccc(F)cc21 | > 10000 | inactive |  |
| C[S+]([O-])c1ccc(/C=C2\C=C(CC(=O)O)c3cc(F)ccc32)cc1 (stereo unspecified) | > 10000 | inactive |  |
| O=C(O)CC1=CCc2ccc(F)cc21 | > 10000 | inactive |  |
| O=C(O)CC1=C/C(=C\c2cccc3cccnc23)c2ccc(F)cc21 | 1500 | inactive |  |
| O=C(O)CC1=C/C(=C\c2ccc3nccnc3c2)c2ccc(F)cc21 | > 10000 | inactive |  |
| CSc1ccc(/C=C2\C=C(CC(=O)O)c3cc(F)ccc32)cc1 | 700 | inactive |  |
| O=C(O)CC1=C/C(=C\c2ccc(C(F)(F)F)cc2)c2ccc(F)cc21 | 2500 | inactive |  |
| O=C(O)CC1=C/C(=C\c2cccc3ccccc23)c2ccc(F)cc21 | 100 | inactive | Activity [3]: Dose-dependent effect; Activity [4]: Active; Activity [5]: Active; Activity [6]: Active; Activity [7]: Active; Activity [8]: inactive; Activity [9]: inactive; Activity (3T3-L1): Active; Activity [10]: inactive; Activity [11]: Active; Activity [12]: inactive |
| COc1ccc(/C=C2\C=C(CC(=O)O)c3cc(F)ccc32)cc1 | 1300 | inactive |  |
| CC(C)(C)Oc1ccc(/C=C2\C=C(CC(=O)O)c3cc(F)ccc32)cc1 | 1900 | inactive |  |
| O=C(O)CC1=C/C(=C\c2ccc(-c3ccc(F)cc3F)cc2)c2ccc(F)cc21 | 100 | inactive |  |
